Molecules are shown by their SMILES.

The text below walks through data of ChEMBL document CHEMBL5053495, “A Versatile Sub-Nanomolar Fluorescent Ligand Enables NanoBRET Binding Studies and Single-Molecule Microscopy at the Histamine H3 Receptor” (J Med Chem, 2021).

For assay [1], the target named is T1, Histamine H3 receptor (Homo sapiens, UniProt Q9Y5N1). Kind of assay: Displacement of [3H]UR-P1294 from human H3R receptor expressed in HEK293 cells by radioligand competition binding assay. Type of assay: cell-based.
The target in assay [2] is T1, Histamine H3 receptor. Kind of assay: Binding affinity in Nluc-hH3R assessed in HEK293 cells by NanoBRET binding assay. Type of assay: cell-based. The method in brief: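 Saturation NanoBRET binding of the fluorescent ligand at live HEK293 cells stably expressing NLuc-hH3R; acceptor/donor BRET ratio; pKd from saturation isotherm; three independent experiments, each in duplicate.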

For assay [3], the target named is T1, Histamine H3 receptor. Description: Binding affinity in Nluc-hH3R assessed in HEK293T cells by NanoBRET binding assay. Type of assay: cell-based.
Assay [4] has as its target T1, Histamine H3 receptor. Kind of assay: Binding affinity to human H3R expressed in HEK293 cells by flow cytometric analysis. Format: cell-based.
The target of assay [5] is T1, Histamine H3 receptor. Kind of assay: Binding affinity in Nluc-hH3R assessed as association time constant receptor saturated after 15 mins by NanoBRET binding assay.
The target in assay [6] is T1, Histamine H3 receptor. Description: Binding affinity in Nluc-hH3R assessed as dissociation time constant by NanoBRET binding assay.
In assay [7] the target is T1, Histamine H3 receptor. Kind of assay: Binding affinity in Nluc-hH3R assessed as association rate constant by NanoBRET binding assay.
The target in assay [8] is Histamine H1 receptor (Homo sapiens, UniProt P35367). Description: Displacement of [3H]mepyramine from human H1R receptor expressed in HEK293 cells by radioligand competition binding assay. Format: cell-based.
Assay [9] deals with Histamine H2 receptor (Homo sapiens, UniProt P25021). Description: Displacement of [3H]UR-DE25 from human H2R receptor expressed in HEK293 cells by radioligand competition binding assay. Format: cell-based.
Assay [10] has as its target Histamine H4 receptor (Homo sapiens, UniProt Q9H3N8). Kind of assay: Displacement of [3H]histamine from human H4R receptor expressed in HEK293 cells by radioligand competition binding assay. Type of assay: cell-based.
For assay [11], the target named is T1, Histamine H3 receptor. Kind of assay: Inhibition of human H3R expressed in HEK293-A cells assessed as inhibition of imetit-induced Gi2 activation by BRET assay. Type of assay: cell-based.
Assay [12] has as its target T1, Histamine H3 receptor. Kind of assay: Binding affinity in human H3 receptor expressed in HEK293 cells by confocal microscopy. Type of assay: cell-based.
Assay [13] addresses T1, Histamine H3 receptor. Description: Binding affinity in human H3R assessed as association time constant by confocal microscopy.
Assay [14] addresses T1, Histamine H3 receptor. Description: Binding affinity in human H3R as assessed as dissociation time constant using confocal microscopy relative to control.
Assay [15] has as its target T1, Histamine H3 receptor. Description: Binding affinity in human H3R assessed as association rate constant using confocal microscopy.
The species named for assay [16] is Homo sapiens. Kind of assay: Selectivity ratio of Ki for human H1 receptor to Ki for human H3 receptor.
For assay [17], the species on record is Homo sapiens. Kind of assay: Selectivity ratio of Ki for human H2 receptor to Ki for human H3 receptor.
For assay [18], the species on record is Homo sapiens. Kind of assay: Selectivity ratio of Ki for human H4 receptor to Ki for human H3 receptor.
Assay [19] deals with T1, Histamine H3 receptor. Kind of assay: Binding affinity to human H3 receptor assessed as labeling efficiency by measuring dual color acquisition at 3 nM by microscopy based TIRF assay.

T1 sequence (Q9Y5N1 whole entry): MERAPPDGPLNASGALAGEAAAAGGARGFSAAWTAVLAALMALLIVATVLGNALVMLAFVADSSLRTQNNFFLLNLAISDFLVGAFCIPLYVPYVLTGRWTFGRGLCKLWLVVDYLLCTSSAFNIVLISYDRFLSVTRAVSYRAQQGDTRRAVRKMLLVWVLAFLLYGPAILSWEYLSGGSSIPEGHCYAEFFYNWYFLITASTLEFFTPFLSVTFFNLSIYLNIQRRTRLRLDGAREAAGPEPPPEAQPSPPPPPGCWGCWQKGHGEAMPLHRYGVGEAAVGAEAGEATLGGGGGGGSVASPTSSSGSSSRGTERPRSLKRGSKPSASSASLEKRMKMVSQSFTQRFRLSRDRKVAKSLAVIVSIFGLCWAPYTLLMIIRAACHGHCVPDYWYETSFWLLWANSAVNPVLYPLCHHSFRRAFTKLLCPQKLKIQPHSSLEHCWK
Histamine H2 receptor, sequence (P25021 whole entry): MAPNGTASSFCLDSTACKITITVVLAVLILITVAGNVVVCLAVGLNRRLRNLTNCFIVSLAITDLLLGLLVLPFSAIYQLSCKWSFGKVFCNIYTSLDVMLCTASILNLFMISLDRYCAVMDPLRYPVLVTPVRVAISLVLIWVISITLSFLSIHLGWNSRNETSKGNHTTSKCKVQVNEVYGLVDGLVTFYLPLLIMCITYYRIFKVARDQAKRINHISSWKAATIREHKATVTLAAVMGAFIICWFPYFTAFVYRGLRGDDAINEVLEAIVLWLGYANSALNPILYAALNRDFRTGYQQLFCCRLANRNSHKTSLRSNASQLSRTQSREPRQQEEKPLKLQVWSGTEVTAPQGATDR
Histamine H4 receptor, sequence (Q9H3N8 whole entry): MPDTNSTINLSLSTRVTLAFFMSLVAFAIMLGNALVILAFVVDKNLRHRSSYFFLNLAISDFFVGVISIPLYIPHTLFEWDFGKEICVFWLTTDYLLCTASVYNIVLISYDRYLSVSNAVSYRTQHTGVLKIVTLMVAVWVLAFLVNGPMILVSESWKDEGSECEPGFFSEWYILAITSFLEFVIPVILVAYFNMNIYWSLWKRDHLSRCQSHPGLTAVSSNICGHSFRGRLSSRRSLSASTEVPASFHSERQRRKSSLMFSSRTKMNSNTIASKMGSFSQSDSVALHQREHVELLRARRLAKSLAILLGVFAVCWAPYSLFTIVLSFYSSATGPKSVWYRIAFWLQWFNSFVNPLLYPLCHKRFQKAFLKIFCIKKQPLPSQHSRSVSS
Histamine H1 receptor, sequence (P35367 whole entry): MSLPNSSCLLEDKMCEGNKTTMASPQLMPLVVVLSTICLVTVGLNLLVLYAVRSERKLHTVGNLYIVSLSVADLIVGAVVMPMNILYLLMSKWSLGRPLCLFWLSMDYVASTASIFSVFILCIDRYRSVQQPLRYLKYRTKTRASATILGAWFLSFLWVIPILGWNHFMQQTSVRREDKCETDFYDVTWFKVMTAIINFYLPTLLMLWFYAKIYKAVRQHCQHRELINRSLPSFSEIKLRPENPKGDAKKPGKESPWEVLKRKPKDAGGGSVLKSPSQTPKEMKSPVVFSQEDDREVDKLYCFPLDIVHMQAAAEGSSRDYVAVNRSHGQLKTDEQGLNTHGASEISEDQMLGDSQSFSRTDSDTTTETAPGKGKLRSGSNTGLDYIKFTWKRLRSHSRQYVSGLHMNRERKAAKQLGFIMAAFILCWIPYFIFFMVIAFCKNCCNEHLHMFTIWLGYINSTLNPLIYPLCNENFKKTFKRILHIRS

`NCCOCCOCCOCCNC(=O)C1CCN(Cc2ccc(OCCCN3CCCCC3)cc2)CC1` showed a Ki in [1] of 0.398 nM.

For `N=C(N)SCCc1cnc[nH]1` [IMETIT], the Ki was 12.6 nM in assay [2] and 5.01 nM in assay [3].

Turning to `O=C(O)C1CCN(Cc2ccc(OCCCN3CCCCC3)cc2)CC1`, in assay [1], the affinity, expressed as Ki, was 1.58 nM. This lies in the single-digit nanomolar range.

As to `CCN1CCN(C(=O)c2ccc(-c3nc4ccccc4s3)s2)CC1`, the Ki in assay [2] and in assay [3] was 19.5 nM throughout.

On to `CN(C)c1ccc2c(-c3ccc(C(=O)NCCOCCOCCOCCNC(=O)C4CCN(Cc5ccc(OCCCN6CCCCC6)cc5)CC4)cc3C(=O)[O-])c3ccc(=[N+](C)C)cc-3oc2c1`, for which the Kd stood at 0.195 nM in assay [4] and 0.158 nM in assay [2]. Also, the TIME stood at 0.0328 h in assay [5], 0.107 h in assay [6], 0.008 h in assay [13] and 0.0583 h in assay [14]. Moreover, the Activity in assay [7] turned out to be 0.71 min⁻¹ nM⁻¹; in [12], 2.13 min⁻¹; in assay [15], 0.37 min⁻¹ nM⁻¹; in [19], 96.1%. The Ki in assay [8] was more than 100000 nM; in assay [9], more than 100000 nM; in assay [1], 0.302 nM; in assay [10], more than 100000 nM. Further, in assay [11], the pKb came out at 9.04. The Ratio Ki in assay [16], in [17] and in assay [18] was more than 100000 each time.

In turn, `CCOC(=O)C1CCN(Cc2ccc(OCCCN3CCCCC3)cc2)CC1` gave a Ki in assay [1] of 0.275 nM.
